Source: paper PMC11500341 (Scientific Reports, 2024)

Legend:
VEGF = test: Western blot, VEGF expression; format: cell-based, human; conditions: MCF-7 and MDA-MB-231; after treatments
Procedure, shortened: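 MCF-7 and MDA-MB-231 lysates were taken 48 h and 72 h after the treatment groups. Protein was quantified by BCA and 30 µg run on 10% SDS-PAGE, then transferred to PVDF. Membranes were blocked 2 h in 5% milk in TBS-T. Mouse anti-human VEGF (1:300, in 5% BSA TBS-T) was applied overnight at 4 °C, then 2 h at room temperature. Detection used HRP goat anti-mouse (1:4000) and ECL, with band densitometry.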

[1] = tested on: Caspase 3/7 in MCF-7 cells; test: Caspase glow 3/7 assay, MCF-7; format: cell-based; conditions: P3 300 μm / Dox 0.2 μm / Dox + P3 0.2 μm + 300 μm, p ≤ 0.0001
MDA-MB-231 cells = test: Cell migration; format: cell-based; conditions: after 48 h and 72 h
Procedure, shortened: (§1)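 Cells were seeded at 0.2 × 10^6 per 35 mm dish in DMEM with 10% FBS and left to adhere overnight at 37 °C in 5% CO2. Monolayers were scratched with a sterile pipette tip and imaged at time zero. They were then treated: control, 0.05% DMSO vehicle, three test compound levels, doxorubicin, and doxorubicin plus the top level. The scratched area was re-imaged at 24, 48 and 72 h.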

[2] = tested on: Caspase 3/7 in MDA-MB-231 cells; test: Caspase glow 3/7 assay, MDA-MB-231; format: cell-based; conditions: P3 300 μm / Dox 0.2 μm / Dox + P3 0.2 μm + 300 μm, p ≤ 0.0001
Procedure, shortened: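 MDA-MB-231 cells were seeded at 5 × 10^3 per well and adhered overnight. They were exposed to the test compound (P1 75, P2 150, P3 300), Dox 0.2 or Dox + P3 for 24, 48 or 72 h. Caspase-Glo 3/7 reagent (substrate/luciferase) was added, followed by 30–60 min at 25 °C. Luminescence was then read.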

MCF-7 cells = test: Cell migration; format: cell-based; conditions: after 48 h and 72 h
Procedure, shortened: as §1

Rac1 = test: Western blot, Rac1 expression; format: cell-based, human; conditions: P3 300 μm / Dox 0.2 μm / Dox + P3 0.2 μm + 300 μm, vs CT
Procedure, shortened: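 MCF-7 cells (DMEM, 10% FBS) were treated per group for 48 and 72 h. Lysate protein was measured by BCA, and 30 µg was run on 10% SDS-PAGE and transferred to PVDF. Blots were blocked in 5% milk/TBS-T for 2 h. Rabbit anti-Rac1 (1:250) and GAPDH (1:500) antibodies were applied overnight at 4 °C, then 2 h at room temperature. HRP secondary (1:4000) and ECL detection followed, with band densitometry.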

Rac1 and Tiam1 complex = conditions: cited from earlier work
breast-cancer cells = conditions: cited from earlier work

SMILES | VEGF expression (in words) (VEGF) | fold change in RLU with respect to control (caspase 3/7) ([1]; MCF-7, 48 h) | fold change in RLU with respect to control (caspase 3/7) ([1]; MCF-7, 72 h) | rate of cell proliferation and migration (ranking) (MDA-MB-231 cells) | fold change in RLU with respect to control (caspase 3/7) ([2]; MDA-MB-231, 48 h) | fold change in RLU with respect to control (caspase 3/7) ([2]; MDA-MB-231, 72 h) | rate of cell proliferation and migration (ranking) (MCF-7 cells) | % change of protein expression (Rac1; MCF-7, 48 h) [%] | % change of protein expression (Rac1; MCF-7, 72 h) [%] | % change of protein expression (Rac1; MDA-MB-231, 48 h) [%] | % change of protein expression (Rac1; MDA-MB-231, 72 h) [%] | inhibition of Rac1-Tiam1 interaction (Rac1 and Tiam1 complex) | cell cycle arrest and apoptosis (breast-cancer cells)
COc1cccc2c1C(=O)c1c(O)c3c(c(O)c1C2=O)C[C@@](O)(C(=O)CO)C[C@@H]3O[C@H]1C[C@H](N)[C@H](O)[C@H](C)O1 [Dox, Doxorubicin, reference compound] | downregulated after treatments with peptide and Dox | 1.64 | 0.79 | slowest in Dox + P3 followed by Dox, P3, P2 and P1 | 0.84 | 1.02 | slowest in Dox + P3 followed by Dox, P3, P2 and P1 | 13.13 | 43.31 | 32.57 | 31.39 | – | –
CCN(CC)CCCC(C)Nc1nc(C)cc(Nc2ccc3nc(C)cc(N)c3c2)n1 (stereo not shown) [NSC23766] | – | – | – | – | – | – | – | – | – | – | – | inhibits the interactions between Rac1 and Tiam1 complex | induce G1 cell cycle arrest and apoptosis
